Each structure is given as a SMILES string. Calls of active or inactive are those of the source. The rule behind the calls is not given here.

Assay [1] concerns the target Tyrosine-protein kinase Yes (Homo sapiens) (UniProt P07947). As to the kind of experiment: Inhibition of YES ACT labeling site in human A-375 cells at 5 uM by KiNativ Profiling analysis relative to control. The format is cell-based.
Assay [2] has as its target Serine/threonine-protein kinase PknB (Mycobacterium tuberculosis) (UniProt P9WI81). As to the kind of experiment: Inhibition of Mycobacterium tuberculosis PKNB at 1 uM by Ambit Kinomescan binding assay relative to control. The procedure, abridged:
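In vitro ATP-site competition binding assay against a panel of over 420 kinases (KinomeScan), with compound tested at 10 or 1 μM.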

The nature of assay [3]: Inhibition of p70S6K ATP Loop labeling site harbouring DLKPENIMLNHQGHVK in human A-375 cells at 5 uM by KiNativ Profiling analysis relative to control. The following applies: condition cancer.
The target of assay [4] is DNA-PK/Ku70/Ku85 (Homo sapiens) (UniProt P78527+P12956+P13010). Put plainly: Inhibition of DNAPK ATP labeling site harbouring KGGSWIQEINVAEK in human A-375 cells at 0.05 uM by KiNativ Profiling analysis relative to control. The format is cell-based.
Assay [5] concerns the target RAF proto-oncogene serine/threonine-protein kinase (Homo sapiens, UniProt P04049). As to the kind of experiment: Inhibition of RAF1 Lys2 labeling site in human A-375 cells at 0.05 uM by KiNativ Profiling analysis relative to control. The format is cell-based.
Assay [6] has as its target Mitogen-activated protein kinase 3 (Homo sapiens) (UniProt P27361). As to the kind of experiment: Inhibition of ERK1 (unknown origin) at 1 uM by Ambit Kinomescan binding assay relative to control; values are per cent of control.
Assay [7] has as its target T1, Serine/threonine-protein kinase STK11 (Homo sapiens) (UniProt Q15831).
T1 sequence (whole entry): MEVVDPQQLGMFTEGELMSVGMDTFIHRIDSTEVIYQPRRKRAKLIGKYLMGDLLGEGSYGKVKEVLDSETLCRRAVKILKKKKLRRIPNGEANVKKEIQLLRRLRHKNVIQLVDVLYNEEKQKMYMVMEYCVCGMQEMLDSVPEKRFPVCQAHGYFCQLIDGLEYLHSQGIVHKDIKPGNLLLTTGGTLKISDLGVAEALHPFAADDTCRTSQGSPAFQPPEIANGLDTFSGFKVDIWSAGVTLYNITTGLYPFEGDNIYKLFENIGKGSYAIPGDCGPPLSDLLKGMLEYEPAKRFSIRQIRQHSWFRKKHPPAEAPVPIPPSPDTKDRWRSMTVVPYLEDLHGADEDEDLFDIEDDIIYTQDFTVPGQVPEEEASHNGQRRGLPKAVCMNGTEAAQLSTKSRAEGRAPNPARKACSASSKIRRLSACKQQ
As to the kind of experiment: Inhibition of LKB1 (unknown origin) at 1 uM by Ambit Kinomescan binding assay relative to control; values are per cent of control.

Assay [8] has as its target Serine/threonine-protein kinase N2 (Homo sapiens) (UniProt Q16513). Put plainly: Inhibition of PKN2 (unknown origin) at 1 uM by Ambit Kinomescan binding assay relative to control; values are per cent of control.
The target of assay [9] is Mitogen-activated protein kinase 7 (Homo sapiens) (UniProt Q13164). As to the kind of experiment: Inhibition of ERK5 (unknown origin) at 10 uM by Ambit Kinomescan binding assay.
Sequence of Mitogen-activated protein kinase 7 (Homo sapiens) (Q13164 2-816 limits assumed): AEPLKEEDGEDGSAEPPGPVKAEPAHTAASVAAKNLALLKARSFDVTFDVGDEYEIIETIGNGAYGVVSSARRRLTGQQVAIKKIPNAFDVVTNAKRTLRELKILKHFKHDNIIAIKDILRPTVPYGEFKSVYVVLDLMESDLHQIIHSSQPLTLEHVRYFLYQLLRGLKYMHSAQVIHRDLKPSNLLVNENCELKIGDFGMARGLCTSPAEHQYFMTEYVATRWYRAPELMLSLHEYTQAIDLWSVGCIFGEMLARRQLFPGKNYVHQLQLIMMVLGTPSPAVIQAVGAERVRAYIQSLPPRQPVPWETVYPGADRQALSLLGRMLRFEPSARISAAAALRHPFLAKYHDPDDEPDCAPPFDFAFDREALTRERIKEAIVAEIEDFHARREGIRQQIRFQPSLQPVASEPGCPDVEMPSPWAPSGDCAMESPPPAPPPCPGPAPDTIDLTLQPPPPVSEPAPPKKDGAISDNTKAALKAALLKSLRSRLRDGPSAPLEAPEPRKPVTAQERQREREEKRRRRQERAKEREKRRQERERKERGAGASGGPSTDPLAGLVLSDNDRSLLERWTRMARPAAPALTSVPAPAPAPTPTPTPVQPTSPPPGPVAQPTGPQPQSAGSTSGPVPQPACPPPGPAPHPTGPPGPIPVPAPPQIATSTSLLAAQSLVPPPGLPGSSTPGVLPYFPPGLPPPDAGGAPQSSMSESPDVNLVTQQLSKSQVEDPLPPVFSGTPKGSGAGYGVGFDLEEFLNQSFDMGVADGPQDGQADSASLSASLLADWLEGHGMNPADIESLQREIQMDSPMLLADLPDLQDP
Assay [10] addresses Mast/stem cell growth factor receptor Kit (Homo sapiens) (UniProt P10721). As to the kind of experiment: Inhibition of KIT (unknown origin) at 10 uM by Ambit Kinomescan binding assay relative to control.
For assay [11], the target named is Myosin light chain kinase (Homo sapiens) (UniProt Q32MK0). Put plainly: Inhibition of MLCK (unknown origin) at 10 uM by Ambit Kinomescan binding assay.
For assay [12], the target named is Serine/threonine-protein kinase PLK4 (Homo sapiens) (UniProt O00444). Put plainly: Inhibition of PLK4 (unknown origin) at 10 uM by Ambit Kinomescan binding assay.
Assay [13] concerns the target Ribosomal protein S6 kinase alpha-1 (Homo sapiens) (UniProt Q15418). Put plainly: Inhibition of RSK1 Protein Kinase Domain in human A-375 cells at 5 uM by KiNativ Profiling analysis relative to control. The format is cell-based.
Assay [14] concerns the target Maternal embryonic leucine zipper kinase (Homo sapiens) (UniProt Q14680). Put plainly: Inhibition of MELK Lys2 labeling site in human A-375 cells at 0.05 uM by KiNativ Profiling analysis relative to control. The format is cell-based.
In assay [15] the target is p38 delta/gamma (Homo sapiens) (UniProt O15264+P53778). As to the kind of experiment: Inhibition of p38d/g K2 labeling site in human Huh-7 cells at 10 uM by KiNativ Profiling analysis relative to control. The format is cell-based.
Assay [16] in a line: Inhibition of NEK6/7 K2 labeling site harbouring DIKPANVFITATGVVK in human Huh-7 cells at 1 uM by KiNativ Profiling analysis relative to control. The note with it: condition cancer.
The target in assay [17] is T2, Serine/threonine-protein kinase 3 (Homo sapiens) (UniProt Q13188).
T2 sequence (whole entry): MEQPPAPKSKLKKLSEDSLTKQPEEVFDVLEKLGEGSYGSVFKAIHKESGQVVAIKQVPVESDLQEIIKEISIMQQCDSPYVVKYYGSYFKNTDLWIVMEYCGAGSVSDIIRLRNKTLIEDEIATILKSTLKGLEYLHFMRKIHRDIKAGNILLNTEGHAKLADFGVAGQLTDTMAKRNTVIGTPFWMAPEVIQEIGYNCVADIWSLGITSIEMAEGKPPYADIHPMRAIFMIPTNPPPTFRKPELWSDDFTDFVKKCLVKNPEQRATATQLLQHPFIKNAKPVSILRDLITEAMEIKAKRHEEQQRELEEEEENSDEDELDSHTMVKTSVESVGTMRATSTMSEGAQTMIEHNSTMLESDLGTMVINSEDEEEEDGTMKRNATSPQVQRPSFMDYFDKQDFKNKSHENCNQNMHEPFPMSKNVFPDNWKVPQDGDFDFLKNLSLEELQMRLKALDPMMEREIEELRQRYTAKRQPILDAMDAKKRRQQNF
As to the kind of experiment: Inhibition of MST2 Lys2 labeling site harbouring DIKAGNILLNTEGHAK in human Huh-7 cell lysate at 1 uM by KiNativ Profiling analysis relative to control. The format is subcellular.

Assay [18] deals with Serine/threonine-protein kinase WNK1 (Homo sapiens) (UniProt Q9H4A3). As to the kind of experiment: Inhibition of Wnk1 Lys2 labeling site in human Huh-7 cell lysate at 1 uM by KiNativ Profiling analysis relative to control. The format is subcellular.
In assay [19] the target is Tyrosine-protein kinase ABL2 (Homo sapiens, UniProt P42684). As to the kind of experiment: Inhibition of ARG ACT labeling site in human Huh-7 cells at 1 uM by KiNativ Profiling analysis relative to control. The format is cell-based.
Sequence of Tyrosine-protein kinase ABL2 (P42684 whole entry): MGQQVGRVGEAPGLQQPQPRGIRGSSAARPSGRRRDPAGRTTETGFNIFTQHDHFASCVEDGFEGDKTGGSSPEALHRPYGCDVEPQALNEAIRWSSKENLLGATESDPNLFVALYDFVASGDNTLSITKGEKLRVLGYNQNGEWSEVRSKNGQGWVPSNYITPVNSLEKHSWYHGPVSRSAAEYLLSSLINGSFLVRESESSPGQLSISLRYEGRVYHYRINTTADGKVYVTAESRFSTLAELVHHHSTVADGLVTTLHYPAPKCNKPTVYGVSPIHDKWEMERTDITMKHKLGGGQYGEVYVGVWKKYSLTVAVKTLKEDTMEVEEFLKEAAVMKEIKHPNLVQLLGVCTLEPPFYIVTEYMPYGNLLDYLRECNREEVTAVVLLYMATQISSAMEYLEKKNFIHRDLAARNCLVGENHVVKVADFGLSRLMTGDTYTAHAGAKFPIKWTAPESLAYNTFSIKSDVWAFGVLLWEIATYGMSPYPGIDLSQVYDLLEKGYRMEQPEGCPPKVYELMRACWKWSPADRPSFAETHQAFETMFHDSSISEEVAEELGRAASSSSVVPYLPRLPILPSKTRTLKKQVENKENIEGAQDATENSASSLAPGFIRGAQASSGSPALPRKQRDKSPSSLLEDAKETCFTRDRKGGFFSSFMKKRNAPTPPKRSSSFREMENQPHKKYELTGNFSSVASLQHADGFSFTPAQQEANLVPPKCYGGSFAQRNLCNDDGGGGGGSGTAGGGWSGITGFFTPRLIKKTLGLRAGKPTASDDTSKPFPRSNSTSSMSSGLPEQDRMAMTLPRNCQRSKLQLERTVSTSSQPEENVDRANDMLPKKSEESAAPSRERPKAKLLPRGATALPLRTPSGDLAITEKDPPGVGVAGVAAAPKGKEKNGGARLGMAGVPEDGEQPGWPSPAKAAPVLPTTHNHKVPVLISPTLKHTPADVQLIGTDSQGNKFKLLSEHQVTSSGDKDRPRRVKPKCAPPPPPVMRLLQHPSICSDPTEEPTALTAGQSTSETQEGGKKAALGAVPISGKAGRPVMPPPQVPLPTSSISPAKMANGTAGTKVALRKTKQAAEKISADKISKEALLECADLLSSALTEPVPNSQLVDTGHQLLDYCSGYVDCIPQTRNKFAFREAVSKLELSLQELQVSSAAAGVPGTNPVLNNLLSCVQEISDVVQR
In assay [20] the target is Serine/threonine-protein kinase 24 (Homo sapiens) (UniProt Q9Y6E0). Put plainly: Inhibition of MST3 Lys2 labeling site harbouring IHRDIKAANVLLSEHGEVK in human Huh-7 cells at 1 uM by KiNativ Profiling analysis relative to control. The format is cell-based.
Sequence of Serine/threonine-protein kinase 24 (Homo sapiens) (Q9Y6E0 whole entry, looked up): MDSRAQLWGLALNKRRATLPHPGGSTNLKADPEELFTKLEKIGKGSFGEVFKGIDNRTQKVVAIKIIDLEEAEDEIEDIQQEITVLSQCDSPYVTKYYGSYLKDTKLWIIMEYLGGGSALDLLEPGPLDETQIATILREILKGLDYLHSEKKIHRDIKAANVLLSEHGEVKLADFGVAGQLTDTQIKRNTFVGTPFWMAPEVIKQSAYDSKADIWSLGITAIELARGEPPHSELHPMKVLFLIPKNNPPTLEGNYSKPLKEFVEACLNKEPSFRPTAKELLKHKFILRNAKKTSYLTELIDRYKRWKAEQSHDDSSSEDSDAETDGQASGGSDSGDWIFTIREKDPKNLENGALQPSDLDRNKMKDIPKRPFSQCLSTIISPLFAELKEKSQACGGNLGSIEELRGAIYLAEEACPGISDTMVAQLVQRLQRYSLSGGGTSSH

Sequence of Tyrosine-protein kinase Yes (Homo sapiens) (P07947 2-543 limits assumed): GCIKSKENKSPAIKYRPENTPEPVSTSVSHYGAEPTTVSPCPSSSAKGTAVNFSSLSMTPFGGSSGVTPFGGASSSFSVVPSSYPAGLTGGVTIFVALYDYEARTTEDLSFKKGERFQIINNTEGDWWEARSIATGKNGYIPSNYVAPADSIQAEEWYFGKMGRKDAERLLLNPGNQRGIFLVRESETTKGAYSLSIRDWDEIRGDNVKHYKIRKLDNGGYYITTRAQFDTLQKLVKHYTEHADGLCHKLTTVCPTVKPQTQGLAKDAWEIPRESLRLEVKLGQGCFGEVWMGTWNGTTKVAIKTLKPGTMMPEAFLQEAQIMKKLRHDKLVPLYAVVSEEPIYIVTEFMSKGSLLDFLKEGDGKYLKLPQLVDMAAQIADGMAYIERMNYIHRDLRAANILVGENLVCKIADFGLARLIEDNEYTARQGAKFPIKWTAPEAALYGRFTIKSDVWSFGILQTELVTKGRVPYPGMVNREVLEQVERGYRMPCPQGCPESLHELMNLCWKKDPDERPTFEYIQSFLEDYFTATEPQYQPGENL
Sequence of RAF proto-oncogene serine/threonine-protein kinase (P04049 whole entry): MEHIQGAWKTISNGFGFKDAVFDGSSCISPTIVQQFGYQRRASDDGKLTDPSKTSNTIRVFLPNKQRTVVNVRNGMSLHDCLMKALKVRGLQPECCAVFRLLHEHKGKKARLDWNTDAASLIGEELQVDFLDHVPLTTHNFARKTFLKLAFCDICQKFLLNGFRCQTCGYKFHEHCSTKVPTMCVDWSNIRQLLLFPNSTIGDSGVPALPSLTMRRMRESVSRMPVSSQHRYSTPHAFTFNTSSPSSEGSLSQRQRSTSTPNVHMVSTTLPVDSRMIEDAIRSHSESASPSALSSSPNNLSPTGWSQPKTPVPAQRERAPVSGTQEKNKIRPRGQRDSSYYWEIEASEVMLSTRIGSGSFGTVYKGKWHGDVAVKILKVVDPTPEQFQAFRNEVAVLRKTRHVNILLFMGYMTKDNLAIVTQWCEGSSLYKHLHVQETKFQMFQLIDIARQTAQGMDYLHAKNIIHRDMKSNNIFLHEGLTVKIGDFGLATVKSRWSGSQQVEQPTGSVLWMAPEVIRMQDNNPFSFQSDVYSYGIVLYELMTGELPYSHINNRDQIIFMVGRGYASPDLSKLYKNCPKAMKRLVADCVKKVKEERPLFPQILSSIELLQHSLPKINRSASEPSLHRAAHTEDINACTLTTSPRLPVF
Sequence of Mitogen-activated protein kinase 3 (Homo sapiens) (P27361 whole entry): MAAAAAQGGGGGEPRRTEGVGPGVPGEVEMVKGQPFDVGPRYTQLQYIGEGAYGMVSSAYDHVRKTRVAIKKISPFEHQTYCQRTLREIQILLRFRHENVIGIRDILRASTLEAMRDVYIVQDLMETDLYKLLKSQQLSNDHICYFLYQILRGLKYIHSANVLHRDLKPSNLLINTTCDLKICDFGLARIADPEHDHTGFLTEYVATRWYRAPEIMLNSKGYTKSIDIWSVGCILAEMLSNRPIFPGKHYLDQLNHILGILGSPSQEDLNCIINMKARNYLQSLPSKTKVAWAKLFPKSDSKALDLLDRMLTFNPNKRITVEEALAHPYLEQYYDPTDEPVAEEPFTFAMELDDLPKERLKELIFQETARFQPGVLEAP
Sequence of Mast/stem cell growth factor receptor Kit (Homo sapiens) (P10721 whole entry): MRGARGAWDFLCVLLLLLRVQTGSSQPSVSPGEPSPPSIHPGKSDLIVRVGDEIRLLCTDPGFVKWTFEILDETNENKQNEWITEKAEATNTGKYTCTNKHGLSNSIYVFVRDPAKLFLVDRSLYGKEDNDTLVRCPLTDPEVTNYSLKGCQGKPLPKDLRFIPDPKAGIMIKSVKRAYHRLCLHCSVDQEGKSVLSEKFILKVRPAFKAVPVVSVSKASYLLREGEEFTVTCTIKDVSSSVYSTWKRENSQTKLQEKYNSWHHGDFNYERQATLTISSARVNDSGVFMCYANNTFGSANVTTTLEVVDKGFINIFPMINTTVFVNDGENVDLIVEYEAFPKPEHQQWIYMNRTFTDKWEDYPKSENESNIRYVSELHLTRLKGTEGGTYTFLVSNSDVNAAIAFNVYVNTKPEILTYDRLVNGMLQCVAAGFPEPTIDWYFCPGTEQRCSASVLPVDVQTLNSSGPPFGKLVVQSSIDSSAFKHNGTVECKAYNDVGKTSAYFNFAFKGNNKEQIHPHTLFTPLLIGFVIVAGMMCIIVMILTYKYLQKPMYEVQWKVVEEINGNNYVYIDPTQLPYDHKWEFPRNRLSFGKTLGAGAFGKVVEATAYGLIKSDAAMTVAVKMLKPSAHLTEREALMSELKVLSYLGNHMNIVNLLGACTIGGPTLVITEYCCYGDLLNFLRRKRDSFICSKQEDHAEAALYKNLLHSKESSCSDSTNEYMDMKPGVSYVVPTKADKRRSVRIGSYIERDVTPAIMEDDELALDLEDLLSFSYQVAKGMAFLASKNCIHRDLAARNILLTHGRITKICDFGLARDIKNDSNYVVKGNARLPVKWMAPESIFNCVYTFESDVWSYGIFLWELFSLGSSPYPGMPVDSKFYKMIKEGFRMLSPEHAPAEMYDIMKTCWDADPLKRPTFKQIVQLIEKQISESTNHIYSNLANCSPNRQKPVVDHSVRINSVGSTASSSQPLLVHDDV

As usually defined, the inhibition is the change of the read-out against control, counted positive when it falls. For `CCN1CCN(Cc2ccc(NC(=O)c3ccc(C)c(/C=C/c4cnc5[nH]ccc5c4OC)c3)cc2C(F)(F)F)CC1`, the inhibition in [1] was greater than 99%; in [2], 84%; in [4], 17.7%; in assay [5], 63.7%. The inhibition at 5 µM in assay [3] was -8%. The residual activity in assay [6] amounted to 100%; in assay [7], 58%; in assay [8] it was 35%.

As for `CCN1CCN(Cc2ccc(NC(=O)c3ccc(C)c(Oc4ccnc5[nH]ccc45)c3)cc2C(F)(F)F)CC1`, the inhibition in assay [1] came to 89.6%; in assay [10], 0%; in [13] it was 5.8%; in assay [14] it was 4.1%; in assay [5], 69.8%; in assay [15], 65%. Further, the inhibition result in [9], in assay [11] and in assay [12] was “inactive” each time. Moreover, in assay [3], the inhibition at 5 µM came to 14.7%. Further, in [16], the inhibition at 1 µM is -13.1%.

As for `CNc1cc(Oc2cc(C(=O)Nc3cc(N4CCN(C)CC4)cc(C(F)(F)F)c3)ccc2C)ncn1`, the inhibition amounted to 8.2% in assay [17], 2.7% in [18], 31.6% in assay [19] and 5% in [20].
